The RNAGym collection of RNA variant scans (doi:10.1002/anie.201605470)

B1: Osa-1-4 twister ribozyme (parent)
chain: CCGCCUAACACUGCCAAUGCCGGUCCCAAGCCCGGAUAAAAGUGGAGGGGGCGG

Variants of: B1
Assay: self-cleavage, relative activity (ratio to wild type); higher = more cleavage; co-transcriptional
Procedure, shortened: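 For each read, cleavage status was taken from whether upstream sequence was present. The reads came from an Oryza sativa twister ribozyme of 54 nucleotides, whose DNA template was synthesised with 97 % wild-type base and 1 % of each other base at the 48 positions downstream of the cleavage site. The template was transcribed in vitro at 37 °C for 2 h with co-transcriptional self-cleavage, and the RNA was reverse-transcribed using a template-switching oligonucleotide, PCR-amplified and deep-sequenced. Relative activity is the fraction cleaved normalised to wild type.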

| Variant | self-cleavage |
| --- | --- |
| G47A U12A | 0.08 |
| G47A U12C | 0.07 |
| G47U U24C | 0.03 |
| G47U U24G | 0.02 |
| G47U U24A | 0.05 |
| A46G C52U | 0.09 |
| A46G C52A | 0.1 |
| A46G C52G | 0.24 |
| A46G C20A | 0.09 |
| A46G C20G | 0.04 |
| A46G C20U | 0.07 |
| G47U G54A | 0.28 |
| G47U G54C | 0.32 |
| G47U G54U | 0.46 |
| A46G C31U | 0.05 |
| A46G C31G | 0.03 |
| A46G C31A | 0.01 |
| A46U G48C | 0.04 |
| A46U G48U | 0.03 |
| A46U G48A | 0.03 |
| G47U U43A | 0.1 |

| Variant | self-cleavage |
| --- | --- |
| G47U U43C | 0.08 |
| G47U U43G | 0.07 |
| G48A G49C | 0.03 |
| G48A G49A | 0.05 |
| G48A G49U | 0.04 |
| A46G C25A | 0.02 |
| A46G C25G | 0.02 |
| A46G C25U | 0.05 |
| A46U G50C | 0.07 |
| A46U G50U | 0.09 |
| A46U G50A | 0.08 |
| A46G C9U | 0.03 |
| A46G C9G | 0.07 |
| A46G C9A | 0.03 |
| A46U U24A | 0.04 |
| A46U U24C | 0.05 |
| A46U U24G | 0.01 |
| A46G G13C | 0.02 |
| A46G G13A | 0.02 |
| A46G G13U | 0.01 |
| G47A U18G | 0.56 |

| Variant | self-cleavage |
| --- | --- |
| G47A U18A | 0.33 |
| G47A U18C | 0.22 |
| A46U C32U | 0.05 |
| A46U C32G | 0.05 |
| A46U C32A | 0.03 |
| A46U C26A | 0.02 |
| A46U C26U | 0.06 |
| A46U C26G | 0.03 |
| A46G C27A | 0.05 |
| A46G C27U | 0.04 |
| A46G C27G | 0.04 |
| A46U C20U | 0.1 |
| A46U C20G | 0.05 |
| A46U C20A | 0.06 |
| A46U U18C | 0.08 |
| A46U U18A | 0.05 |
| A46U U18G | 0.09 |
| A46U C27A | 0.04 |
| A46U C27G | 0.03 |
| A46U C27U | 0.06 |
| A46U G23U | 0.03 |

| Variant | self-cleavage |
| --- | --- |
| A46U G23A | 0.06 |
| A46U G23C | 0.02 |
| G47C G51U | 0.05 |
| G47C G51A | 0.09 |
| G47C G51C | 0.05 |
| A46G G49C | 0.03 |
| A46G G49U | 0.03 |
| A46G G49A | 0.03 |
| A46G G54C | 0.06 |
| A46G G54U | 0.11 |
| A46G G54A | 0.07 |
| A46U C25U | 0.06 |
| A46U C25G | 0.04 |
| A46U C25A | 0.03 |
| G47C | 0.17 |
| G47U | 0.42 |
| G47A | 0.51 |
| A46U G53A | 0.1 |
| A46U G53C | 0.05 |
| A46U G53U | 0.09 |
